Data as given in ChEMBL document CHEMBL4196136, “Chemical Constituents of Thai Citrus hystrix and Their Antiausterity Activity against the PANC-1 Human Pancreatic Cancer Cell Line” (J Nat Prod, 2018).
The source made the active and inactive calls. No cut-off for these calls is given here.

What was measured:
PANC-1 [1] = assay: Cytotoxicity against human PANC1 cells in DMEM measured after 24 hrs by WST8 assay; assay type: cell-based; conditions: panc-1, 24 h
How it was run: (§1)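 Cells kept in DMEM with 10% FBS at 37 °C, 5% CO2. Seeded at 1.5 × 10^4 cells/well in DMEM for 24 h, washed twice with PBS, then exposed 24 h to serially diluted samples in DMEM or nutrient-deprived medium (NDM). Viability by WST-8 (3 h, A450) from three-well means. PC50 is the concentration killing 50% of cells in NDM without toxicity in DMEM.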

PSN1 [2] = assay: Cytotoxicity against human PSN1 cells in DMEM measured after 24 hrs by WST8 assay; assay type: cell-based; conditions: psn1, 24 h; how it was run: as §1
MIA PaCa-2 [3] = assay: Cytotoxicity against human MIAPaCa2 cells in DMEM measured after 24 hrs by WST8 assay; assay type: cell-based; conditions: mia paca-2, 24 h; how it was run: as §1
PSN1 [4] = assay: Antiausteritic activity against human PSN1 cells in nutrient-deprived medium measured after 24 hrs by WST8 assay; assay type: functional; how it was run: as §1
PANC-1 [5] = assay: Antiausteritic activity against human PANC1 cells in nutrient-deprived medium measured after 24 hrs by WST8 assay; assay type: functional; how it was run: as §1
MIA PaCa-2 [6] = assay: Antiausteritic activity against human MIAPaCa2 cells in nutrient-deprived medium measured after 24 hrs by WST8 assay; assay type: functional; how it was run: as §1
PANC-1 [7] = assay: Antiausteritic activity against human PANC1 cells in nutrient deprived medium assessed as cell shrinkage at 10 uM measured every 10 mins […] by phase contrast microscopic method; assay type: functional, cell-based
How it was run: (§2)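 PANC-1 (2 × 10^5) attached overnight in complete medium, washed twice with PBS, treated with 10 μM in NDM. Held in a stage-top incubator at 37 °C, 5% CO2. Phase-contrast images taken every 10 min for 24 h.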

PANC-1 [8] = assay: Antiausteritic activity against human PANC1 cells in nutrient deprived medium assessed as induction of morphological changes at 6.25 to 25 uM after 24 hrs by ethidium bromide/acridine orange staining based microscopic method; assay type: functional, cell-based
How it was run: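 PANC-1 (2 × 10^5) seeded in 30 mm dishes overnight, washed twice with PBS, treated in NDM for 24 h in humidified CO2 incubator. Acridine orange/ethidium bromide double stain, 15 min in the dark. Fluorescence (red/green) and phase-contrast imaging at 20× objective.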

Homo sapiens = organism: Homo sapiens; assay: Inhibition of AKT/mTOR signaling in human PANC1 cells in nutrient deprived medium assessed as effect on mTOR phosphorylation up to 5 uM measured within 6 hrs by Western blot analysis; assay type: cell-based
How it was run: (§3)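 PANC-1 cells treated in nutrient-deprived medium. Proteins resolved by SDS-PAGE and transferred to PVDF. Membranes blocked, washed in PBS with 0.1% Tween 20, and incubated overnight with primary antibodies against p-Akt, Akt, p-mTOR and mTOR. GAPDH served as loading control.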

PANC-1 [9] = assay: Reduction in total AKT expression in human PANC1 cells in nutrient deprived medium at up to 5 uM measured within 6 hrs by Western blot analysis; assay type: functional, cell-based; how it was run: as §3
PANC-1 [10] = assay: Inhibition of colony formation in human PANC1 cells in DMEM at 12.5 uM after 10 days by crystal violet staining based assay; assay type: functional, cell-based
How it was run: (§4)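 PANC-1 at 500 cells/well in DMEM, attached 24 h at 37 °C, 5% CO2. Treated with 12.5 or 25 μM in DMEM and grown 10 days. Cells washed with PBS, fixed with 4% formaldehyde, stained 15 min with crystal violet. Colony area measured; three replicates.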

PANC-1 [11] = assay: Antiausteritic activity against human PANC1 cells in nutrient deprived medium assessed as cell death at 25 uM after 24 hrs by ethidium bromide/acridine orange staining based microscopic method relative to control; assay type: functional
How it was run: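 PANC-1 cells seeded at 2 × 10^5 per 30 mm dish, attached overnight, PBS-washed twice, then exposed to compound in nutrient-deprived medium (NDM) for 24 h in humidified CO2 incubator. Acridine orange/ethidium bromide double stain added 15 min in dark; fluorescence (red/green) and phase-contrast images taken at 20× objective; red-fluorescing, morphologically altered cells scored as dead.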

PANC-1 [12] = assay: Antiausteritic activity against human PANC1 cells in nutrient deprived medium assessed as disintegration of cell organelles at 10 uM measured every 10 mins for 24 hrs by phase contrast microscopic method; assay type: functional, cell-based; how it was run: as §2
PANC-1 [13] = assay: Antiausteritic activity against human PANC1 cells in nutrient deprived medium assessed as cell death at 10 uM measured every 10 mins for 24 hrs by phase contrast microscopic method; assay type: functional, cell-based; how it was run: as §2
PANC-1 [14] = assay: Antiausteritic activity against human PANC1 cells in nutrient deprived medium assessed as plasma blebbing at 10 uM measured every 10 mins […] by phase contrast microscopic method; assay type: functional, cell-based; how it was run: as §2
PANC-1 [15] = assay: Antimigratory activity in human PANC1 cells in DMEM assessed as cell migration at 10 uM after 24 hrs by wound healing assay (reference value: 95%); assay type: functional
PANC-1 [16] = assay: Inhibition of colony formation in human PANC1 cells in DMEM at 25 uM after 10 days by crystal violet staining based assay relative to control; assay type: functional; conditions: PANC-1, 240 h; how it was run: as §4

| SMILES | Activity (PANC-1 [1]) | Activity (PSN1 [2]) | Activity (MIA PaCa-2 [3]) | PC50 (PSN1 [4]) [µM] | PC50 (PANC-1 [5]) [µM] | PC50 (MIA PaCa-2 [6]) [µM] | Activity (PANC-1 [7]) | Activity (PANC-1 [8]) | inhibition (Homo sapiens) | Activity (PANC-1 [9]) | inhibition (PANC-1 [10]) | Activity (PANC-1 [11]) [%] | Activity (PANC-1 [12]) | Activity (PSN1 [4]) | Activity (PANC-1 [5]) | Activity (PANC-1 [13]) | Activity (MIA PaCa-2 [6]) | Activity (PANC-1 [14]) | Activity (PANC-1 [15]) [%] | inhibition at 25 µM (PANC-1 [16]) [%] |
| --- | --- | --- | --- | --- | --- | --- | --- | --- | --- | --- | --- | --- | --- | --- | --- | --- | --- | --- | --- | --- |
| C/C(=C\COc1c2ccoc2cc2oc(=O)ccc12)CC[C@@H](O)C(C)(C)O | Non-Toxic | Non-Toxic | Non-Toxic | 76.1 | 76.5 | 49.4 | – | – | – | – | – | – | – | – | – | – | – | – | – | – |
| COC(C)(C)[C@H](O)COc1c2ccoc2cc2oc(=O)ccc12 | Non-Toxic | Non-Toxic | Non-Toxic | 89.7 | 89.6 | 87 | – | – | – | – | – | – | – | – | – | – | – | – | – | – |
| COC(C)(C)[C@H](O)CC/C(C)=C/COc1c2ccoc2cc2oc(=O)ccc12 | Non-Toxic | Non-Toxic | Non-Toxic | 37.8 | 37.8 | 37.1 | – | – | – | – | – | – | – | – | – | – | – | – | – | – |
| C=C(C)[C@@H](O)COc1c2ccoc2cc2oc(=O)ccc12 | Non-Toxic | Non-Toxic | Non-Toxic | >100 | 86.6 | >100 | – | – | – | – | – | – | – | – | – | – | – | – | – | – |
| CO[C@@H](COc1c2ccoc2cc2oc(=O)ccc12)C(C)(C)O | Non-Toxic | Non-Toxic | Non-Toxic | 40.6 | 18.8 | 51.1 | – | – | – | – | – | – | – | – | – | – | – | – | – | – |
| COc1cc(C[C@H]2C(=O)OC[C@@H]2Cc2ccc(OC)c(OC)c2)ccc1O [ARCTIGENIN] | – | – | – | 0.7 | 0.7 | 1.9 | – | – | – | – | – | – | – | – | – | – | – | – | – | – |
| CC(C)=CCC/C(C)=C/COc1c2ccoc2cc2oc(=O)ccc12 [BERGAMOTTIN] | Non-Toxic | Non-Toxic | Non-Toxic | 9.4 | 4.6 | 2.2 | Active | Active | Active | Active | Active | 100 | Active | Dose-dependent effect | Dose-dependent effect | Active | Dose-dependent effect | Active | 30 | 100 |
| CC(C)=CCOc1c2ccoc2cc2oc(=O)ccc12 [ISOIMPERATORIN] | Non-Toxic | Non-Toxic | Non-Toxic | 41.7 | 41.2 | 37.2 | – | – | – | – | – | – | – | – | – | – | – | – | – | – |
| CC(C)(O)[C@H](O)COc1c2ccoc2cc2oc(=O)ccc12 [OXYPEUCEDANIN HYDRATE] | Non-Toxic | Non-Toxic | Non-Toxic | 89.7 | 41.2 | 79.4 | – | – | – | – | – | – | – | – | – | – | – | – | – | – |
| CC1(C)O[C@H]1COc1c2ccoc2cc2oc(=O)ccc12 [OXYPEUCEDANIN] | Non-Toxic | Non-Toxic | Non-Toxic | 74.6 | 76.5 | 38 | – | – | – | – | – | – | – | – | – | – | – | – | – | – |
| O=c1ccc2ccc(O)cc2o1 [UMBELLIFERONE] | Non-Toxic | Non-Toxic | Non-Toxic | >100 | >100 | >100 | – | – | – | – | – | – | – | – | – | – | – | – | – | – |
